Compound activity from PubChem.
MrgX1 antag: antagonists of human MrgX1 receptor, primary screen, HEK293 cells, Fluo-4 calcium flux. Mas-related G-protein coupled receptor member X1 (Homo sapiens), Q96LB2. BAM8-22 antagonism; active compounds read low. B-score at 10 µM. hit rate 1.3% among 310,000. AID 588676, 2011;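 active = calcium-response B-score plate-corrected more than 3 library SD below zero, starting fluorescence within 5 deviations, no agonist response on first addition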;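 note: peak minus trough fluorescence over baseline after final BAM8-22 challenge near maximal dose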
Target sequence (Q96LB2 whole entry, looked up): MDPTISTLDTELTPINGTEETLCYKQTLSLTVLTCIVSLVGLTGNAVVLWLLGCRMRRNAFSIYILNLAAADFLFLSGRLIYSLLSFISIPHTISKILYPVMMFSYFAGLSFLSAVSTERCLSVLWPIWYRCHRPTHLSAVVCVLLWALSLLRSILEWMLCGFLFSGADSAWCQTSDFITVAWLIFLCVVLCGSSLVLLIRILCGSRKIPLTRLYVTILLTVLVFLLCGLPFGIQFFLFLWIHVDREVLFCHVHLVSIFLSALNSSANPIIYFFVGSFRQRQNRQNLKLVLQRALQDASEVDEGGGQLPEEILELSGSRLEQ
RGS4 act: RGS4 potentiators or activators, primary screen, cell-based, HEK293 M3R inducible RGS4, calcium flux; carbachol calcium flux Fluo4; active compounds read low; AID 463111, 2010; hit rate 0.92% among 310,000; B-score at 10 µM;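 active = B-score of the integrated calcium signal more than 4 SD below the library mean, with starting fluorescence not abnormally high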;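 note: negative B-score means reduced calcium response which marks RGS4 activation or potentiation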
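Material: M3R-expressing HEK293 line, RGS4 induced by doxycycline | Schedule: Overnight RGS4 induction, 30 min dye load 37 °C, 20 min compound RT | Measured by: Fluo4 fluorescence kinetic imaging of calcium | Read-out: Integrated calcium ratio converted to B score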
MrgX1 allo act: positive allosteric modulators of MrgX1, primary screen, HEK293 cells, Fluo-4 calcium flux | Mas-related G-protein coupled receptor member X1 (Homo sapiens), Q96LB2 | FDSS; active compounds read high | B-score at 10 µM | hit rate 0.63% among 310,000 | AID 588675, 2011;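 active = plate-corrected calcium response at least 3 library SD above typical, normal starting fluorescence, not activating the receptor alone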;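 note: compound read alongside a low EC10 to EC30 dose of BAM8-22 agonist; peak minus trough fluorescence over baseline measured at the second addition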
MrgX1 agonist: agonists of human MrgX1 receptor, primary screen, HEK293 cells, Fluo-4 calcium flux; Mas-related G-protein coupled receptor member X1 (Homo sapiens), Q96LB2; Fluo-4 calcium fluorescence, agonist mode; active compounds read high; B-score at 10 µM; hit rate 0.44% among 310,000;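 active = calcium response B-score plate-corrected fluorescence ratio at least 3 library SD, with starting fluorescence B-score inside 5 SD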
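Assay system: stable human MrgX1 HEK293 cell line. Quantity: 15,000 cells per well. Schedule: cells plated overnight, dye loaded 0.5 h 37 °C, 0.5 h room temperature. Detection: Fluo-4 NW calcium-flux fluorescence, kinetic read. Read-out basis: peak-minus-minimum fluorescence over baseline, converted to B scores. Control set: positive and negative control wells on each plate.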
RGS4 block: RGS4 inhibitors, primary screen, cell-based, HEK293 M3R inducible RGS4, calcium flux; Regulator of G-protein signaling 4 (Homo sapiens), P49798; Fluo-4 calcium flux; active compounds read high; triggered by carbachol at its EC20; B-score at 10 µM; hit rate 0.45% among 310,000;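 active = B-score, a plate-corrected calcium signal, over three deviations above library mean, with baseline fluorescence within five deviations of library mean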;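 note: RGS4 expression induced by doxycycline in cells with stable M3 receptor; B-score is computed from the integrated fluorescence ratio over baseline after carbachol; higher B-score means a larger calcium signal and so more RGS4 inhibition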
Target sequence (P49798 whole entry, looked up): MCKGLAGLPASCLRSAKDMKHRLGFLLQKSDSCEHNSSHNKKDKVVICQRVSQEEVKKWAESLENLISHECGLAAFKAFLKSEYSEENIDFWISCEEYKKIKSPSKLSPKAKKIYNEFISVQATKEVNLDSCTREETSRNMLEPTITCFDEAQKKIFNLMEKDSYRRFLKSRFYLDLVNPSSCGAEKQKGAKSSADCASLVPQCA
An asterisk follows results filed as active; i = inactive; · = no result shown. An excerpt weighted towards active compounds, which were near 3.5% of everything screened.

SMILES	MrgX1 antag	RGS4 act	MrgX1 allo act	MrgX1 agonist	RGS4 block
CS(=O)(=O)Nc1ccccc1C(=O)Nc1ccccc1Cl	i	i	i	i	i
Cc1ccc(C)c(NC(=S)NCc2ccc3c(c2)OCO3)c1	i	-7.2*	i	i	i
O=C(CCNS(=O)(=O)c1ccc(Br)cc1)NC1CCCCC1	i	i	i	i	i
CC(C)n1nnc(-c2ccc(OCc3ccccc3F)cc2)n1	i	i	i	i	i
Cc1cc(N/N=C/c2cccc(Cl)c2)nc(NCc2ccccc2)n1	i	-7.7*	i	i	i
CCCc1cc(=O)oc2cc(OCC(=O)NCC(O)c3ccccc3)ccc12 (stereo not given)	i	i	i	i	i
CC(=O)c1cccc(NC(=O)c2ccc(CN3CCc4ccccc4C3)cc2)c1	i	i	i	i	i
O=C1CC(c2cccc(Cl)c2)CC(O)=C1C=NC1CCCC1 (stereo not given)	i	i	i	i	i
CC(/C=N/n1c(-c2ccncc2)n[nH]c1=S)=C\c1ccco1	i	i	i	i	i
CC(Oc1ccc(Br)cc1)C(=O)NC1CCN(Cc2ccccc2)CC1 (stereo not given)	i	-7.6*	i	i	i
CC(C)(C)C1CCc2c(sc(NC(=O)C3CC=CCC3C(=O)O)c2C#N)C1 (stereo not given)	i	i	i	i	i
CN(C(=O)COC(=O)c1cccc(S(=O)(=O)N2CCOCC2)c1)C1CCS(=O)(=O)C1 (stereo not given)	-5.4*	i	i	i	i
COc1ccc(-c2csc(NC(C)c3nc4cc(Cl)c(N5CCCCC5)cc4n3CCCO)n2)cc1 (stereo not given)	i	i	i	i	i
CCOc1cccc(CN(C)CC2CCCN(CCc3ccc(Cl)cc3)C2)c1O (stereo not given)	i	i	i	i	i
CCOP(=O)(OCC)/C(C#N)=C/c1c[nH]c2ccccc12	i	i	i	i	i
CCOc1cccc2cc(-c3nnc(NCc4ccco4)s3)c(=O)oc12	-4.8*	i	i	i	i
CCCc1cc(C(=O)N2CCCC(Cc3ccccc3C)(C(=O)OCC)C2)no1 (stereo not given)	i	i	i	i	i
c1ccc(COc2ccc(OCCCCN3CCCCC3)cc2)cc1	i	-10*	i	i	i
CCN1CCC2(CC1)N=C(c1ccc(F)cc1)C(=S)N2	i	-7.4*	i	i	i
COc1cccc(-c2ccc(NC(=O)C3CCCN(Cc4cnc(C)n4C)C3)cc2)c1 (stereo not given)	i	-7.1*	i	i	i
CC(C)COc1ccc(C(=S)N2CCCC2)cc1	i	i	i	i	i
Cc1ccc(C)c(Cn2c(C(=O)OC(C)C)cc3c2ccn3C)c1	i	-7*	i	i	i
O=C(CCCn1cnc([N+](=O)[O-])n1)Nc1ccc(Cl)cc1Cl	-9.1*	i	i	i	i
C=CCn1c(-c2ccccc2[N+](=O)[O-])n[nH]c1=S	i	i	i	i	i
COc1ccc(Nc2nc(-c3cccc(OC)c3O)nc3ccccc23)cc1	i	-7.6*	i	i	i
SMILES	MrgX1 antag	RGS4 act	MrgX1 allo act	MrgX1 agonist	RGS4 block
CC(C)C(C)NC(=O)CN1C(=O)NC2(CCc3ccccc32)C1=O (stereo not given)	i	i	i	i	i
CCN(CC)C(=O)CSC(Nc1ccc(F)cc1)=C(C#N)C#N	i	i	i	44*	i
COc1ccccc1NS(=O)(=O)c1cc(C(=O)NCC(c2ccco2)N2CCCCC2)ccc1C (stereo not given)	-5.4*	i	i	i	i
Cc1ccc(S(=O)(=O)/N=C2/NC(=O)/C(=C/c3cc([N+](=O)[O-])ccc3O)S2)cc1	i	-7.8*	i	i	i
CC(C)(C)C(=O)NC(=S)NNC(=O)c1ccc(Cl)cc1Cl	i	-7*	i	i	i
COc1ccc(OC)c(NC(=O)NC2CCCCCCC2)c1	i	i	i	i	i
COc1ccc(-c2cnc(SCC(=O)Nc3ccc4c(c3)OCO4)n2Cc2ccco2)cc1	·	i	·	·	i
O=C(Nc1ccccc1Cl)C1(c2ccccc2)CC1(Cl)Cl (stereo not given)	i	-7*	i	i	i
C=CCSC1=N/C(=C/c2ccsc2)C(=O)N1c1ccccc1	i	i	i	i	i
CCOC(=O)C1(Cc2ccccc2C)CCCN(C(=O)c2ccc3nccnc3c2)C1 (stereo not given)	i	-7.1*	i	i	i
COC(=O)C/C=C/[C@@H](C)[C@@H](/C=N/O[C@@H](C)c1cn([C@H](CO)Cc2ccccc2)nn1)NS(=O)(=O)c1ccc(C)cc1	i	i	i	i	i
CCCN1C(=O)/C(=C/C=C2\N(CC)c3ccccc3C2(C)C)SC1=S	i	i	12*	i	i
COc1ccc(CCN2C(=NC(=O)CCC(=O)O)SC3CS(=O)(=O)CC32)cc1OC (stereo not given)	-5.2*	i	i	i	i
COC(=O)c1ccc(C2SCC(=O)N2Cc2ccccc2)cc1 (stereo not given)	i	i	i	i	i
Cc1c(C=O)c2ccccn2c1C(=O)c1ccc(F)cc1	i	i	i	i	i
CC1CCCC(C)N1C(=O)COC(=O)Cc1ccc(Cl)cc1 (stereo not given)	i	i	i	i	i
C=CCOc1ccccc1CNCCCN1CCOCC1	-7.3*	i	i	i	i
CC(CN1CCCCC1)C(=O)NNC(=O)C12CC3CC(CC(C3)C1)C2 (stereo not given)	i	i	7.6*	i	i
O=C(Nc1nnc(-c2ccc(F)cc2)o1)c1cccc([N+](=O)[O-])c1	i	i	i	58*	i
CC(=O)Nc1ccc(OCCOc2ccc(/C=C3\C(=N)N4N=C(C(C)C)SC4=NC3=O)cc2)cc1	i	i	i	32*	i
O=C(NCc1ccccc1Cl)C1CCC(CNc2c(N3CCOCC3)c(=O)c2=O)CC1 (stereo not given)	i	i	i	i	i
Cn1c(=O)n(CCC(=O)O)c2ccccc21	i	i	i	i	i
Cc1ccc(C(=O)CC(=O)c2ccccc2)cc1	i	i	i	i	i
